One series concerns the target T1, Thromboxane-A synthase (Homo sapiens, UniProt P24557).
T1 sequence (P24557 whole entry): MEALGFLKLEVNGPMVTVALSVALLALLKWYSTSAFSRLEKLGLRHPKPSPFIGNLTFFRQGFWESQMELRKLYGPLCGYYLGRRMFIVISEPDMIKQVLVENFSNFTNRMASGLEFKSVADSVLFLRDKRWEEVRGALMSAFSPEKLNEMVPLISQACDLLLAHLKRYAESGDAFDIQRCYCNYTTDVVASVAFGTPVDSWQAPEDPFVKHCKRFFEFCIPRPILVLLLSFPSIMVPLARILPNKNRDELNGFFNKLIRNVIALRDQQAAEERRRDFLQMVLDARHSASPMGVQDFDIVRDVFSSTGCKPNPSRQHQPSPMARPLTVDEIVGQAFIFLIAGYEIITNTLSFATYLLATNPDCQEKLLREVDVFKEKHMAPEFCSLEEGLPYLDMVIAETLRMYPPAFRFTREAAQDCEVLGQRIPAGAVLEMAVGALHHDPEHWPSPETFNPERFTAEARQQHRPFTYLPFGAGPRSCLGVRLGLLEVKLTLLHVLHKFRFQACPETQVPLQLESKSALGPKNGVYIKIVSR
The series is described as follows: Inhibitory activity against thromboxane A2 synthetase. The gist of the method: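 Human platelet microsomes, cyclooxygenase inactivated with 30 μM indomethacin (30 min, 0 °C). Compound preincubated 2 min on ice, pH 7.8 phosphate. Then 1 min on ice with freshly made PGH2 (from 0.1 mM arachidonic acid and ram seminal vesicle microsomes). Stopped with EtOH. TxB2 measured by RIA in triplicate; dose-response curves over several concentrations.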

Series [1] has as its target T2, Cytochrome P450 11B1, mitochondrial (Rattus norvegicus, UniProt P15393).
T2 sequence (P15393 whole entry): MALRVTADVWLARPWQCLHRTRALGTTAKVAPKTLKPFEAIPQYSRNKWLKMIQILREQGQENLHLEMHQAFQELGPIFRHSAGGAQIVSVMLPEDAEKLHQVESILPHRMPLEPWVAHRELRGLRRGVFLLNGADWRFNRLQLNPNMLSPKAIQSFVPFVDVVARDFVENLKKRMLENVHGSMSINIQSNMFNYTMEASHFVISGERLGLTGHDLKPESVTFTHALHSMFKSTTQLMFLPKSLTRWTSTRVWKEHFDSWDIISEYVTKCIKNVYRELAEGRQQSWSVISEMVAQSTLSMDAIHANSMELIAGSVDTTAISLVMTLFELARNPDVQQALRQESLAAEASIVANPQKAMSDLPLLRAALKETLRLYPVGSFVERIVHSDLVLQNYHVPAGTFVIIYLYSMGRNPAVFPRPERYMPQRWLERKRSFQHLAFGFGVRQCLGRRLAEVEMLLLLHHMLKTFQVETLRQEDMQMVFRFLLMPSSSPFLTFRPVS
The series is described as follows: Inhibition of rat adrenal 11-beta-hydroxylase. The gist of the method: (§1)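 Washed adrenal mitochondria from three male Charles River rats, used within 30 min. Incubated at 37 °C, pH 7.4 (HEPES/sucrose/MgCl2/KH2PO4/malate) with 50 μM [14C]-11-deoxycorticosterone and test drug, 5-min preincubation then 10 min with mitochondria. Extracted into CH2Cl2. Substrate and corticosterone separated by silica TLC and counted by scintillation.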

Series [2] deals with T3, 11-beta-hydroxylase (Cytochrome P450 11B1, mitochondrial) (Rattus norvegicus, UniProt P15393).
T3 sequence (P15393 whole entry): T2 sequence (P15393 whole entry)
The series is described as follows: Inhibition of rat adrenal 11-beta-hydroxylase at 10e-5 M. The conditions noted are these: rat adrenal 11-beta-hydroxylase (adrenal enzyme preparation). The gist of the method: as §1

With `N#Cc1cccc(OCCn2ccnc2)c1`, at Thromboxane-A synthase, the IC50 (usually the concentration at which inhibition is half-maximal) amounted to 3.5 µM. Turning to `CC(C)c1[nH]c2ccccc2c1Cn1ccnc1`, the results for the IC50 (on Thromboxane-A synthase; in series [1]) were 0.015 µM and 2 µM, respectively. `c1ccc(OCCn2ccnc2)cc1`: the inhibition (as a rule, the share of the control response that was lost under treatment) at 0.0001 M in series [2] is 72%. Further, at Thromboxane-A synthase, the midpoint of inhibition, the IC50, lay at 0.66 µM.

For `O=C(O)Cc1ccccc1OCCn1ccnc1`, on Thromboxane-A synthase, the IC50 was more than 10 µM.

As for `CN(C)C(=O)c1ccc(OCCn2ccnc2)cc1`, half-maximal inhibition against Thromboxane-A synthase (IC50) was put at 1.1 µM. For the compound `CNC(=O)c1ccc(OCCn2ccnc2)cc1`, the IC50 at Thromboxane-A synthase stood at 0.86 µM. Regarding `NC(=O)c1ccc(OCCn2ccnc2)cc1`, the IC50 at Thromboxane-A synthase was determined as 0.056 µM; in series [1], 10 µM. At Thromboxane-A synthase, `CCOC(=O)c1ccc(OCCCn2ccnc2)cc1` registered an IC50 of 3 µM. Consider `O=C(O)Cc1ccc(OCCn2ccnc2)cc1`, for which the IC50 against Thromboxane-A synthase was determined as 0.032 µM. On the same count and under the same terms, next, `CCOC(=O)COc1ccc(OCCn2ccnc2)cc1`: 0.61 µM; `N#Cc1ccc(OCCn2ccnc2)cc1`: 13 µM. On the same count and under the same terms, under `NC(=O)Nc1ccc(OCCn2ccnc2)cc1` stands 0.84 µM. `NC(=O)c1ccccc1OCCn1ccnc1` yielded an IC50 at Thromboxane-A synthase of 22 µM. As to `O=C(O)c1cccc(OCCn2ccnc2)c1`, the IC50 on Thromboxane-A synthase is 0.53 µM; in series [1], more than 100 µM. At Thromboxane-A synthase, `O=C(O)c1ccccc1OCCn1ccnc1` gave a 50% inhibitory concentration (IC50) of more than 10 µM. `c1cn(CCOc2ccc(-c3nnn[nH]3)cc2)cn1` returned a concentration for half-maximal inhibition (IC50) at Thromboxane-A synthase of 0.015 µM. Still for that read-out and setting: next, `Nc1ccc(OCCn2ccnc2)cc1`: more than 50 µM. On the same count and under the same terms, next, `CC(=O)Nc1ccc(OCCn2ccnc2)cc1`: 4 µM.

With `O=C(O)c1ccc(OCCCn2ccnc2)cc1`, on Thromboxane-A synthase, the midpoint of inhibition, the IC50, lay at 0.027 µM. The same measure, in the same setting: under `CCOC(=O)c1ccccc1OCCn1ccnc1` stands 4.4 µM; under `CCOC(=O)Cc1ccccc1OCCn1ccnc1`, 2 µM. Same read-out and setting: under `O=C(NC(=O)c1ccc(OCCn2ccnc2)cc1)c1ccccc1` stands 0.18 µM. For the compound `O=C(O)COc1ccc(OCCn2ccnc2)cc1`, the IC50 against Thromboxane-A synthase was 0.095 µM; in series [1] it was more than 100 µM. Turning to `O=[N+]([O-])c1ccc(OCCn2ccnc2)cc1`, at Thromboxane-A synthase, the half-maximal inhibitory concentration (IC50) is more than 50 µM. Same read-out and setting: under `CCOC(=O)Cc1ccc(OCCn2ccnc2)cc1` stands 2.9 µM; under `NS(=O)(=O)c1ccc(OCCn2ccnc2)cc1`, more than 50 µM. On Thromboxane-A synthase, `NC(=O)Cc1ccc(OCCn2ccnc2)cc1` displayed an IC50 of 1.8 µM.

The compound `CC(=O)NC(=O)c1ccc(OCCn2ccnc2)cc1` registered an IC50 against Thromboxane-A synthase of 0.63 µM. With `NC(=O)COc1ccc(OCCn2ccnc2)cc1`, the IC50 against Thromboxane-A synthase was 0.85 µM; in series [1] it was more than 100 µM. Take `O=C(O)c1ccc(OCCn2ccnc2)cc1` [DAZOXIBEN]: in series [1], the IC50 was more than 100 µM. `c1c[nH]cn1` [IMIDAZOLE]: at Thromboxane-A synthase, the concentration for half-maximal inhibition (IC50) amounted to 670 µM.

On to `COc1ccc2c(c1)c(CC(=O)O)c(C)n2C(=O)c1ccc(Cl)cc1` [INDOMETHACIN], for which, at Thromboxane-A synthase, the IC50 was more than 100 µM.

Values taken from ChEMBL document CHEMBL1122814, “Selective thromboxane synthetase inhibitors. 1. 1-[(Aryloxy)alkyl]-1H-imidazoles” (J Med Chem, 1985).
